Measurements taken from ChEMBL document CHEMBL1123619, “Isothiourea derivatives of 6-phenyl-2,3,5,6-tetrahydroimidazo[2,1-b]thiazole with broad-spectrum anthelmintic activity” (J Med Chem, 1987).
Activity calls are given as the source filed them. The calls are words filed in the database; no cut-off is given here.

Experiments:
[1] = test system: Mus musculus; experiment: Nematocidal activity against Nematospiroides dubius induced necropsy in mouse, after oral administration of 100 mg/kg; format: functional
Outline: (§1)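 Seven-week-old female LACA mice infected orally with 100 N. dubius L3 larvae; single gavage dose given at day 10 of infection, groups of four mice; necropsy 4 days later; percent activity from worm burdens of treated versus untreated groups.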

[2] = test system: Ovis aries; experiment: Anthelmintic activity against adult liver fluke (Fasciola hepatica) in 2 sheep, after peroral administration of 30 mg/kg was determined. Value in parentheses indicate number of animals used; format: functional; details: route oral
Outline: (§2)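 Sheep dosed with a single oral dose. Fecal fluke egg output monitored after treatment. Animals necropsied only if the fecal egg count fell. Postmortem Fasciola hepatica burdens compared with untreated control sheep (mean of 10 controls). Single animals per test unless otherwise indicated, with group size given in parentheses. I denotes no effect on fecal fluke egg output.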

[3] = test system: Ovis aries; experiment: Anthelmintic activity against adult liver fluke (Fasciola hepatica) in sheep, after peroral administration of 15 mg/kg was determined; format: functional; details: route oral; outline: as §2
[4] = test system: Heligmosomoides polygyrus; experiment: Nematocidal activity against Nematospiroides dubius induced necropsy in mouse, oral administration 200 mg/kg; format: functional; outline: as §1
[5] = test system: Ovis aries; experiment: Anthelmintic activity against adult liver fluke (Fasciola hepatica) in sheep, after peroral administration of 20 mg/kg was determined; format: functional; details: route oral; outline: as §2
[6] = test system: Fasciola hepatica; experiment: Anthelmintic activity against adult liver fluke (Fasciola hepatica) in sheep following 30 mg/kg p.o.; format: functional; details: route oral; outline: as §2
[7] = test system: Ovis aries; experiment: Toxic activity expressed as the percentage against liver fluke in the sheep at 15 mg/kg peroral administration of dose; format: ADME, organism-based; set-up: dose 15 mg/kg, route oral; details: in vivo, po
Outline: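 Fasciola hepatica in sheep, controlled test; animals necropsied only when fecal egg count fell; postmortem fluke burdens compared with untreated control sheep (10 controls).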

[8] = test system: Mus musculus; experiment: Nematocidal against Nematospiroides dubius in mouse was determined at 1 mg/kg peroral dose of compound; format: functional; details: route oral; outline: as §1
[9] = test system: Mus musculus; experiment: Nematocidal against Nematospiroides dubius in mouse was determined at 5 mg/kg peroral dose of compound; format: functional; details: route oral; outline: as §1
[10] = test system: Ovis aries; experiment: Toxic activity expressed as the percentage against liver fluke in the sheep at 30 mg/kg peroral administration of dose; lethal; format: ADME, organism-based; set-up: dose 30 mg/kg, route oral; details: in vivo, po
[11] = test system: Mus musculus; experiment: Nematocidal against Nematospiroides dubius in mouse was determined at 0.5 mg/kg peroral dose of compound; format: functional; details: route oral; outline: as §1
[12] = test system: Mus musculus; experiment: Nematocidal against Nematospiroides dubius in mouse was determined at 50 mg/kg peroral dose of compound; all animals died at this dose; format: functional, organism-based; set-up: dose 50 mg/kg; outline: as §1
[13] = test system: Ovis aries; experiment: Anthelmintic activity against adult liver fluke (Fasciola hepatica) in sheep, after peroral administration of 30 mg/kg; I means no effect on sheep fecal fluke egg output; format: functional, organism-based; set-up: dose 30 mg/kg; details: at 30 mg/kg; outline: as §2
[14] = test system: Mus musculus; experiment: Nematocidal activity against Nematospiroides dubius induced necropsy in mouse, after oral administration of 50 mg/kg of the compound; format: functional; outline: as §1
[15] = test system: Ovis aries; experiment: Anthelmintic activity against adult liver fluke (Fasciola hepatica) in sheep, after peroral administration of 30 mg/kg was determined. Value in parentheses indicate number of animals used; format: functional; details: route oral; outline: as §2
[16] = test system: Ovis aries; experiment: Anthelmintic activity against adult liver fluke (Fasciola hepatica) in 2 sheep, after peroral administration of 30 mg/kg was determined.; format: functional; details: route oral; outline: as §2
[17] = test system: Mus musculus; experiment: Nematocidal activity against Nematospiroides dubius induced necropsy in mouse, after oral administration of 100 mg/kg of the compound; format: functional; outline: as §1
[18] = test system: Ovis aries; experiment: Anthelmintic activity against adult liver fluke (Fasciola hepatica) in sheep, after peroral administration of 7.5 mg/kg was determined; format: functional; details: route oral; outline: as §2
[19] = test system: Mus musculus; experiment: Nematocidal activity against Nematospiroides dubius induced necropsy in mouse, after oral administration of 25 mg/kg of the compound; format: functional; outline: as §1
[20] = test system: Ovis aries; experiment: Anthelmintic activity against adult liver fluke (Fasciola hepatica) in sheep, after peroral administration of 5 mg/kg was determined; format: functional; details: route oral; outline: as §2
[21] = test system: Mus musculus; experiment: Nematocidal activity against Nematospiroides dubius induced necropsy in mouse, after oral administration of 12.5 mg/kg of the compound; format: functional
Outline: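 Female LACA mice (7 weeks) infected orally with 100 N. dubius L3 larvae; single oral dose as solution in PEG 400 on infection day 10, four mice per group; necropsied 4 days later; percent activity by comparing treated and untreated worm burdens.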

[22] = test system: Ovis aries; experiment: Anthelmintic activity against adult liver fluke (Fasciola hepatica) in sheep, after peroral administration of 10 mg/kg was determined; format: functional; details: route oral; outline: as §2
[23] = test system: Ovis aries; experiment: Anthelmintic activity against adult liver fluke (Fasciola hepatica) in sheep, after peroral administration of 30 mg/kg was determined; I means no effect on sheep fecal fluke egg output; format: functional, organism-based; set-up: dose 30 mg/kg; details: at 30 mg/kg; outline: as §2
[24] = test system: Ovis aries; experiment: Anthelmintic activity against adult liver fluke (Fasciola hepatica) in 3 sheep, after peroral administration of 30 mg/kg was determined. Value in parentheses indicate number of animals used; format: functional; details: route oral; outline: as §2
[25] = test system: Ovis aries; experiment: Anthelmintic activity against adult liver fluke (Fasciola hepatica) in sheep, after peroral administration of 20 mg/kg was determined; I means no effect on sheep fecal fluke egg output; format: functional, organism-based; set-up: dose 20 mg/kg; details: at 20 mg/kg; outline: as §2
[26] = test system: Ovis aries; experiment: Anthelmintic activity against adult liver fluke (Fasciola hepatica) in sheep, after peroral administration of 20 mg/kg; I means no effect on sheep fecal fluke egg output; format: functional, organism-based; set-up: dose 20 mg/kg; details: at 20 mg/kg; outline: as §2
[27] = test system: Ovis aries; experiment: Anthelmintic activity against adult fecal fluke egg output in sheep, after peroral administration of 30 mg/kg; I means no effect on sheep fecal fluke egg output; format: functional, organism-based; set-up: dose 30 mg/kg; details: at 30 mg/kg; outline: as §2

In the case of `CS/C(=N\c1cccc(C2CN3CCSC3=N2)c1)Nc1ccc(SC)cc1` (stereo not given), the Reduction [1] is reported as 30%, the Activity [2] is reported as 100% and the Activity [3] is reported as 71%. It also gave a Reduction [4] of 95% and an Activity [5] of 80%.
Compound `CS/C(=N\c1cccc(C2CN3CCSC3=N2)c1)Nc1ccc(C)c(C)c1` (stereo not given) has a Reduction [4] of 0% and an Activity [6] of 85%.
With `Nc1cccc(C2CN3CCSC3=N2)c1` (stereo not given) the Activity [7] was 0%, the Reduction [8] was 99% and the Reduction [9] was 100%. The Activity [10] was “lethal”, the Reduction [11] was 43% and the Reduction [12] was “all animals died at this dose”.
With `COc1ccc(N/C(=N/c2cccc(C3CN4CCSC4=N3)c2)SC)cc1` (stereo not given) the Activity [13] was “inactive” and the Reduction [4] was 0%.
`CS/C(=N\c1cccc(C2CN3CCSC3=N2)c1)Nc1ccc([N+](=O)[O-])cc1` (stereo not given) was tested, and the Reduction [1] was 100%, the Reduction [14] was 95% and the Reduction [4] was 100%. It also gave an Activity [15] of 94% and an Activity [5] of 85%.
Compound `CS/C(=N\c1cccc(C2CN3CCSC3=N2)c1)Nc1ccc(C(F)(F)F)cc1` (stereo not given) has an Activity [3] of 100%, a Reduction [4] of 74% and an Activity [6] of 100%.
For `CS/C(=N\c1cccc(C2CN3CCSC3=N2)c1)Nc1ccccc1` (stereo not given), the Activity [16] was 94%, the Activity [14] was 0% and the Reduction [4] was 99%. It also gave an Activity [17] of 38%.
For `CS/C(=N\c1cccc([C@H]2CN3CCSC3=N2)c1)Nc1ccc(C#N)cc1`, the Reduction [1] was 100%, the Activity [18] was 91% and the Reduction [14] was 100%. It also gave a Reduction [4] of 100%, a Reduction [19] of 99.9% and an Activity [20] of 85%. It also gave a Reduction [21] of 66% and an Activity [22] of 100%.
`CS/C(=N\c1cccc(C2CN3CCSC3=N2)c1)Nc1ccc(Br)cc1` (stereo not given) showed a Reduction [1] of 0%, a Reduction [4] of 73% and an Activity [5] of 100%. It also gave an Activity [6] of 94%.
In the case of `CC(C)S/C(=N\c1cccc(C2CN3CCSC3=N2)c1)Nc1ccccc1` (stereo not given), the Reduction [4] is reported as 0% and the Activity [23] is reported as “inactive”.
`CS/C(=N\c1cccc(C2CN3CCSC3=N2)c1)Nc1cccc(C#N)c1` (stereo not given) was tested, and the Reduction [1] was 54%, the Activity [3] was 63% and the Reduction [4] was 100%. It also gave an Activity [5] of 100% and an Activity [24] of 100%.
`CCCCCCN/C(=N/c1cccc(C2CN3CCSC3=N2)c1)SC` (stereo not given) was tested, and the Activity [13] was “inactive” and the Reduction [4] was 52%.
For `CS/C(=N\c1cccc(C2CN3CCSC3=N2)c1)NC1CCCCC1` (stereo not given), the Activity [13] was “inactive” and the Reduction [4] was 15%.
`CS/C(=N\c1cccc(C2CN3CCSC3=N2)c1)Nc1ccc(C)cc1` (stereo not given) was tested, and the Reduction [4] was 0% and the Activity [6] was 91%.
`CS/C(=N\c1cccc(C2CN3CCSC3=N2)c1)Nc1ccc(Cl)cc1` (stereo not given) gave a Reduction [1] of 0%, a Reduction [4] of 88% and an Activity [6] of 100%.
With `CS/C(=N\c1cccc(C2CN3CCSC3=N2)c1)Nc1ccc([S+](C)[O-])cc1` (stereo not given) the Reduction [1] was 33%, the Activity [3] was 14% and the Reduction [4] was 97%. It also gave an Activity [5] of 66% and an Activity [6] of 100%.
`c1ccc(CS/C(=N\c2cccc(C3CN4CCSC4=N3)c2)Nc2ccccc2)cc1` (stereo not given) was tested, and the Reduction [4] was 0% and the Activity [23] was “inactive”.
In the case of `CCOC(=O)c1ccc(N/C(=N/c2cccc(C3CN4CCSC4=N3)c2)SC)cc1` (stereo not given), the Reduction [4] is reported as 74%, the Activity [25] is reported as “inactive” and the Activity [6] is reported as 97%.
Compound `CS/C(=N\c1cccc(C2CN3CCSC3=N2)c1)Nc1cccc(F)c1` (stereo not given) has a Reduction [1] of 100%, a Reduction [14] of 64% and a Reduction [4] of 100%. The Activity [6] was 66%.
`CS/C(=N\c1cccc(C2CN3CCSC3=N2)c1)Nc1ccccc1C#N` (stereo not given) was tested, and the Reduction [4] was 0% and the Activity [23] was “inactive”.
For `CS/C(=N\c1cccc(C2CN3CCSC3=N2)c1)Nc1cccc(Cl)c1` (stereo not given), the Reduction [1] was 87%, the Reduction [4] was 99% and the Activity [26] was “inactive”. For the same compound, the Activity [6] was 91%.
`CS/C(=N\c1cccc(C2CN3CCSC3=N2)c1)Nc1cccc(Br)c1` (stereo not given) was tested, and the Reduction [1] was 56%, the Activity [3] was 77% and the Reduction [4] was 79%. The Activity [5] was 100% and the Activity [6] was 100%.
`CS/C(=N\c1cccc(C2CN3CCSC3=N2)c1)Nc1ccc(F)cc1` (stereo not given) gave a Reduction [1] of 0%, a Reduction [4] of 100% and an Activity [6] of 60%.
For `CCS/C(=N\c1cccc(C2CN3CCSC3=N2)c1)Nc1ccccc1` (stereo not given), the Reduction [4] was 92%, the Activity [26] was “inactive” and the Activity [6] was 97%.
`CS/C(=N\c1cccc(C2CN3CCSC3=N2)c1)Nc1ccc(Cl)c(Cl)c1` (stereo not given) gave a Reduction [1] of 0%, a Reduction [4] of 0% and an Activity [6] of 63%.
For `CCCCS/C(=N\c1cccc(C2CN3CCSC3=N2)c1)Nc1ccccc1` (stereo not given), the Reduction [4] was 0% and the Activity [23] was “inactive”.
For `CS/C(=N\c1cccc(C2CN3CCSC3=N2)c1)Nc1ccccc1Cl` (stereo not given), the Activity [13] was “inactive” and the Reduction [4] was 23%.
For `CS/C(=N\c1ccccc1)N(C)c1cccc(C2CN3CCSC3=N2)c1` (stereo not given), the Reduction [4] was 0% and the Activity [23] was “inactive”.
`CS/C(=N\c1cccc(C2CN3CCSC3=N2)c1)Nc1ccc(C(C)=O)cc1` (stereo not given) was tested, and the Reduction [1] was 93%, the Activity [3] was 100% and the Reduction [4] was 100%. It also gave an Activity [6] of 100%.
Work on `c1ccc(C2CN3CCSC3=N2)cc1` (stereo not given) [TETRAMISOLE] yielded a Reduction [8] of 43% and a Reduction [9] of 57%.
`CS/C(=N\c1cccc(C2CN3CCSC3=N2)c1)Nc1ccc(S(C)(=O)=O)cc1` (stereo not given) showed a Reduction [1] of 94%, an Activity [16] of 100% and an Activity [3] of 74%. For the same compound, the Reduction [14] was 41%, the Reduction [4] was 100% and the Activity [5] was 89%.
`CS/C(=N\c1cccc(C2CN3CCSC3=N2)c1)Nc1cccc([N+](=O)[O-])c1` (stereo not given) was tested, and the Reduction [1] was 95%, the Activity [3] was 100% and the Reduction [4] was 95%. For the same compound, the Activity [6] was 91%.
For `CCCCCCCCS/C(=N\c1cccc(C2CN3CCSC3=N2)c1)Nc1ccccc1` (stereo not given), the Reduction [4] was 0% and the Activity [23] was “inactive”.
`CCCS/C(=N\c1cccc(C2CN3CCSC3=N2)c1)Nc1ccccc1` (stereo not given) was tested, and the Reduction [4] was 64% and the Activity [27] was “inactive”.
